For orientation: IC50 means the concentration that inhibits the measured activity by half. By aqueous solubility is commonly meant the concentration that dissolves in the medium under given conditions. A lower aqueous solubility goes with little dissolved substance.

Marks after values point to notes of the source that are not given here.

Data on 6 compounds can be found in PMC4351917 (Journal of medicinal chemistry, 2014).

A short description of data set [1]: Lipophilicity by RP-HPLC retention factors. The class given is physicochemical. The note with it: for log kw: 0.1% TFA water/MeOH, values extrapolated to 0% MeOH; for log k30: mobile phase containing 30% MeOH.
Data set [2] in a line: Stability in aqueous media under physiologically relevant conditions. The class given is physicochemical. To be noted: PBS (pH 7.4 and 6.0), 37 °C, 0.5 mM. The method in brief: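 Each complex (0.5 mM) was incubated at 37 °C for 24 h in water, PBS pH 7.4, PBS pH 6.0 and 0.05 M HCl (pH 1.5). Samples taken at 1 and 24 h were analysed by isocratic RP-HPLC on a C18 column at 25 °C, with 0.1% TFA water/MeOH adjusted for elution within 15 min and UV detection at 210 nm.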

Data set [3] has as its system A549 (nonsmall cell lung cancer). The note with it: read-out: IC50, 96 h A549; MTT assay, exposure 96 h; cited from earlier work.
The nature of data set [4]: Platinum concentration in mouse tissues and serum by ICP-MS. The class given is in vivo, Balb/c mice. The note with it: for serum platinum level: CT-26 mice.
In data set [5] the test system is CH1 (ovarian carcinoma). The note with it: read-out: IC50, 96 h CH1; MTT assay, exposure 96 h; cited from earlier work.
In data set [6] the test system is SW480 (colon carcinoma). The note with it: read-out: IC50, 96 h SW480; MTT assay, exposure 96 h; cited from earlier work. (In general: Tetrazolium dyes change colour on reduction, which living cells bring about.)
Data set [7] has as its system CH1 (ovarian carcinoma). The data set is described as follows: MTT cytotoxicity assay, CH1. The note with it: CH1 cells. The class given is cell-based, human. A digest of the protocol: (§1)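 Adherent cells grown in MEM with 10% FBS, pyruvate, NEAA and glutamine, without antibiotics. Seeded per well at 1.0 × 10³ for CH1 and 2.0 × 10³ for SW480, then settled for 24 h. Serial dilutions of test compound in medium were applied for 96 h continuous exposure at 37 °C. MTT was added for 4 h, formazan dissolved in DMSO, and read at 550 nm (ref 690 nm). IC₅₀ was interpolated from concentration–effect curves, ≥3 independent experiments in triplicate.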

In data set [8] the test system is SW480 (colon carcinoma). The data set is described as follows: MTT cytotoxicity assay, SW480. The class given is cell-based, human. To be noted: SW480 cells. A digest of the protocol:
as §1

Data set [9] can be described thus: Aqueous solubility. The note with it: water. The class given is physicochemical.
Data set [10] is described as follows: Reduction by sodium ascorbate, RP-HPLC. The class given is physicochemical. The note with it: 15-fold excess sodium ascorbate.
The test system of data set [11] is L1210 murine leukemia cells. The data set is described as follows: Antileukemic activity in vivo. The note with it: L1210 leukemia-bearing mice. Details: species or system female DBA/2J × Balb/c SCID F1 mice.
Data set [12] can be described thus: General toxicity in the animal experiments. To be noted: all in vivo experiments, 10-30 mg/kg i.p., mice. The method in brief: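 Test compound in water, given i.p. L1210 model: female DBA/2J × Balb/c SCID F1 mice, 1 × 10⁵ cells i.p. on day 0, dosed 10, 20, 30 mg/kg on days 1, 5, 9, with daily observation and body weight. CT-26 model: female Balb/c mice aged 6–8 weeks, 5 × 10⁵ cells s.c. into the flank, 30 mg/kg on days 4, 7, 11, 14, with daily distress checks.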

Setting [13] is: 9 mg/kg i.v. days 4, 7, 11, 14, day 15.
[14] abbreviates: 30 mg/kg i.p. days 4, 7, 11, 14, day 15.

In the case of `NCCN.O=C1[O][Pt]2([O]C(=O)C13CCC3)[O]C(=O)C1(CCC1)C(=O)[O]2` [1d, (OC-6-22)-Bis(1,1-cyclobutanedicarboxylato)ethane-1,2-diamineplatinum(IV)], in data set [1], the log kw was 1.28 ± 0.01 and the “log k30” value is on record as 0.28 ± 0.01.

In the case of `CCN.CCN.O=C([O-])CC(=O)[O-].O=C([O-])CC(=O)[O-].[Pt+4]` [2b, (OC-6-22)-Bis(ethylamine)bis(malonato)platinum(IV)], the “decomposition after 24 h of incubation in PBS solution” value in [2] is given as less than 10%.

For the compound `N.N.O=C([O-])C1(C(=O)[O-])CCC1.[Pt+2]` [carboplatin, reference compound], in data set [1], the log kw was −0.36 ± 0.04^c and the “log k30” value is listed as −0.80 ± 0.01. In addition, the IC50 in data set [3] was 91000 ± 10000 nM.

Regarding `O=C1[O][Pt]2([NH][C@@H]3CCCC[C@H]3[NH]2)[O]C1=O` [oxaliplatin, reference compound], in data set [4] (9 mg/kg i.v. days 4, 7, 11, 14, 24 h after last application), the serum platinum level was ~ 0.3 μg/mL. For the same compound, the platinum in kidney in data set [4] (setting [13]) is reported as ~ 4.5 μg/g. The platinum in liver in [4] (setting [13]) is ~ 2 μg/g. Besides, the IC50 is 980 ± 210 nM in [3], 180 ± 10 nM in data set [5] and 290 ± 50 nM in [6].

As to `CC(=O)[O][Pt]([NH2])([Cl])([Cl])([NH]C1CCCCC1)[O]C(C)=O` [satraplatin, reference compound], in [1], the log kw is 1.63 ± 0.04 and the “log k30” value worked out at 0.68 ± 0.01.

On to “(OC-6-22)-((1R,2R)-Diaminocyclohexane)bis(malonato)-platinum(IV) [4b]”, for which, in data set [1], the log kw is on record as −0.11 ± 0.01 and the “log k30” value was −0.65 ± 0.02. In data set [7] (versus 1b), the “times more potent than 1b” value was 4 times. The “times more potent than 2b” value in data set [7] (versus 2b) was 12 times. Besides, in data set [7] (versus 3b), the “potency relative to 3b” value is reported as “twice as potent”. Also, in [7] (versus 5b), the “activity relative to 5b” value is given as “same activity”. In data set [8] (versus 1b, 2b and 3b), the “times more active than 1b, 2b, and 3b” value is listed as “at least 8 times”. Moreover, the “times more active than 5b” value in [8] (versus 5b) is recorded as 6 times. The “decomposition after 24 h of incubation in PBS solution” value in data set [2] is reported as “no decomposition products were observed”. This compound gave an aqueous solubility in data set [9] greater than 15 mM. The “complex still in its native form” value in data set [10] (PBS pH 7.4, 37 °C, after 20 h) was “more than 90%”. The complex intact in data set [10] (unbuffered water, 37 °C, after 24 h) was ~ 95%. Also, the effect on survival entry in [11] (10 mg/kg i.p. on days 1, 5, 9) is reported as “no effect on the survival”. Further, the mice being cured in data set [11] (30 mg/kg i.p. on days 1, 5, 9, n = 4) is 3/4. Besides, in [4] (30 mg/kg i.p. days 4, 7, 11, 14, 24 h after last application), the serum platinum level is reported as ~ 3 μg/mL. Besides, in [4] (setting [14]), the platinum in kidney is listed as ~ 10.5 μg/g, the platinum in liver is on record as ~ 15 μg/g, the platinum in lung is reported as ~ 5 μg/g and the “platinum in sciatic nerve” value was ~ 1.8 μg/g. Moreover, in data set [4] (setting [14]), the “platinum in tumor tissue” value is ~ 5 μg/g. In addition, the “serum platinum circulation compared to oxaliplatin-treated mice” value in data set [4] (4b 30 mg/kg i.p. versus oxaliplatin 9 mg/kg i.v., 24 h after last application) worked out at 10 times. The “tolerability / signs of toxicity (fatigue, weight loss)” value in data set [12] is “well-tolerated with no signs of toxicity”.
